Active and inactive are the calls of the source. The rule behind the calls is not given here.
How the values were obtained:
[1] = molecular target: T1, DNA topoisomerase 2-alpha (Homo sapiens, UniProt P11388); assay: Inhibition of human topoisomerase-2 alpha at 100 uM using supercoiled pBR322 DNA as substrate after 30 mins by agarose gel electrophoresis method relative to control
[2] = molecular target: T1, DNA topoisomerase 2-alpha; assay: Inhibition of human topoisomerase-2 alpha at 20 uM using supercoiled pBR322 DNA as substrate after 30 mins by agarose gel electrophoresis relative to control
[3] = Cytotoxicity against human HCT15 cells assessed as reduction in cell growth after 72 hrs by CCK8 assay; assay type: functional, cell-based; conditions: HCT-15, 72 h
Summary of the method: (§1)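 Cells (2~4 x 10^4 per well) seeded overnight in media with 10% FBS, 37 °C, 5% CO₂, then exposed to graded compound concentrations for 72 h. CCK-8 solution added for a further 4 h; absorbance read at 450 nm. IC₅₀ from four-parameter logistic fit; adriamycin, etoposide and camptothecin as positive controls.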

[4] = Cytotoxicity against human T47D cells assessed as reduction in cell growth after 72 hrs by CCK8 assay; assay type: functional, cell-based; summary of the method: as §1
[5] = Cytotoxicity against human HeLa cells assessed as reduction in cell growth after 72 hrs by CCK8 assay; assay type: functional, cell-based; summary of the method: as §1
[6] = Cytotoxicity against human NCI-N87 cells assessed as reduction in cell growth after 72 hrs by CCK8 assay; assay type: functional, cell-based; conditions: NCI-N87, 72 h; summary of the method: as §1
[7] = molecular target: T1, DNA topoisomerase 2-alpha; assay: Inhibition of topoisomerase-2 alpha catalytic activity in human T47D cells assessed as increase in free topoisomerase-2 alpha level at 50 uM after 2 hrs by Western blot method; assay type: cell-based
Summary of the method: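 T47D cells (2 x 10^5 per well) seeded overnight, treated 2 h at 37 °C with 50 µM compound or etoposide in serum-free RPMI. Harvested cells washed in PBS, lysed in 62.5 mM Tris-HCl pH 6.8, 1 mM EDTA, 2% SDS with sonication; cleared supernatant run on 10% SDS-PAGE and free topo IIα detected by Western blot.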

[8] = molecular target: T1, DNA topoisomerase 2-alpha; assay: Poisoning activity at human topoisomerase-2 alpha assessed as stabilization of enzyme-pBR322 DNA cleavage complex by measuring linear DNA formation at 100 uM after 30 mins by agarose gel electrophoresis; conditions: 0.5 h
[9] = molecular target: T1, DNA topoisomerase 2-alpha; assay: Poisoning activity at topoisomerase-2 alpha in human T47D cells assessed as induction of DNA damage by measuring comet formation at 5 to 10 uM after 24 hrs by SYBR Green staining based inverted fluorescence microscopic analysis; assay type: cell-based
Summary of the method: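 Alkaline comet assay: T47D cells seeded in six-well plates, treated at ~70% confluence with 5 or 10 µM compound for 24 h, trypsinized, embedded in low-melting agarose. Lysis 30 min at 4 °C, alkaline unwinding (pH>13) 30 min, electrophoresis 20 min at 15 V, SYBR Green stain; imaged by inverted fluorescence microscopy, percent DNA in tail quantified.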

T1 sequence (P11388 whole entry): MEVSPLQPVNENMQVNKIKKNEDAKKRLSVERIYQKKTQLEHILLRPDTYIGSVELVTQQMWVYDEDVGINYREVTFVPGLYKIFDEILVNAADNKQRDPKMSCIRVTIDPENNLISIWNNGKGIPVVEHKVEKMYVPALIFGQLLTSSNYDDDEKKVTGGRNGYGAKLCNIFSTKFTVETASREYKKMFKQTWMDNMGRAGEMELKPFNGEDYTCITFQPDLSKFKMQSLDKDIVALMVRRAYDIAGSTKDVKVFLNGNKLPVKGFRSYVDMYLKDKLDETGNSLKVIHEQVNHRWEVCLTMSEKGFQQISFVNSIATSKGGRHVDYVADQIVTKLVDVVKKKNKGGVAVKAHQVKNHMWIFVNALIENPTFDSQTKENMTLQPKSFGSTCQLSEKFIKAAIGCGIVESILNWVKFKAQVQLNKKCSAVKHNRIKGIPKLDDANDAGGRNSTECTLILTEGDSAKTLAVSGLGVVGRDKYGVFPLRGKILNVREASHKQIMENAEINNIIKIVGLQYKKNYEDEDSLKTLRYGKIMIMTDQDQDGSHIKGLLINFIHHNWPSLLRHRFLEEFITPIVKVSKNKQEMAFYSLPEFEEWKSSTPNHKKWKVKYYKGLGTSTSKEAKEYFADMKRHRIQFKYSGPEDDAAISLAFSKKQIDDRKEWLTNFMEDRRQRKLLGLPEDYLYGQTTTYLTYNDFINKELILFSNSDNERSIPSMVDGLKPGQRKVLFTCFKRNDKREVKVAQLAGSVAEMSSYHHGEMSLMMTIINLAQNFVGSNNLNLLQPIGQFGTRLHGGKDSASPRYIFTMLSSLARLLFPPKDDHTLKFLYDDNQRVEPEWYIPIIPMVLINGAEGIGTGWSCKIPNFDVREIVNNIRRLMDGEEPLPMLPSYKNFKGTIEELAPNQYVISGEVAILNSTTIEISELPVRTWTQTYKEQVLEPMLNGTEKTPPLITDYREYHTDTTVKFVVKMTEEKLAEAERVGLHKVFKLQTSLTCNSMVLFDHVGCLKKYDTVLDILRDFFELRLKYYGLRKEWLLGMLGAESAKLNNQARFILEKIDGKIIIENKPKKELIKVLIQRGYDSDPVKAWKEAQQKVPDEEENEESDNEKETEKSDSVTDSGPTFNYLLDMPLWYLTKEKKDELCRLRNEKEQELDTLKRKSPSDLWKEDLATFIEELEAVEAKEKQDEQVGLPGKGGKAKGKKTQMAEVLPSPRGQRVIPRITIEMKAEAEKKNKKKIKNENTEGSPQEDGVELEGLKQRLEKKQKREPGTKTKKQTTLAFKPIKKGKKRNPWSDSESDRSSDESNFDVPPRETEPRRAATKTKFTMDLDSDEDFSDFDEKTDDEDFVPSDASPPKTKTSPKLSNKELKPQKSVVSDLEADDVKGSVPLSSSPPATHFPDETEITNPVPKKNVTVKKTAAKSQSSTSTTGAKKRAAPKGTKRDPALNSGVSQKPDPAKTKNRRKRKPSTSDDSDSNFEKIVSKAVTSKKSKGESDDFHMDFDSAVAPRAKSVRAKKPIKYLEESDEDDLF

Row | Compound | inhibition [1] | inhibition [2] | IC50 [3] | IC50 [4] | IC50 [5] | IC50 [6] | inhibition [7] | Activity [8] | Activity [9]
1 | CCCCNCC(O)COc1cc(OCCc2cccc(Cl)c2)c2c(=O)c3cccc(OC)c3oc2c1 (centres undefined) | 62.8% | 20.4% | 1.49 µM | 0.19 µM | 2.6 µM | 0.4 µM | Active | – | –
2 | COc1cc([C@@H]2c3cc4c(cc3[C@@H](O[C@@H]3O[C@@H]5CO[C@@H](C)O[C@H]5[C@H](O)[C@H]3O)[C@H]3COC(=O)[C@H]23)OCO4)cc(OC)c1O [ETOPOSIDE] | – | 45.6% | 1.06 µM | 2.8 µM | 10 µM | 1.29 µM | – | Active | Active
